Assay results: ChEMBL document CHEMBL4007422 (J Med Chem, 2017)
Calls of active or inactive are those of the source. The calls are words filed in the database; no cut-off is given here.

Assays:
Rattus norvegicus [1] = assay: Toxicity in Wistar rat assessed as induction of cholinergic side effects at 1 and 3 mg/kg, po in presence of 1 mg/kg of donepezil and memantine administered sc 30 mins post compound treatment measured after 4 hrs by LC-MS/MS based microdialysis method relative to control; format: organism-based; conditions: in vivo
How it was run: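 The probe (4 mm membrane) was inserted 16 h before the study and perfused with aCSF (pH 7.2) at 1.5 μL/min, with 2 h stabilization. Five 20-min basal samples were taken before oral compound. Donepezil and memantine (1 mg/kg s.c. each) were given 30 min later. Dialysates were collected for 4 h and acetylcholine measured by LC-MS/MS as % of basal. Comparison was against donepezil+memantine by two-way ANOVA.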

[2] = Volume of distribution in Beagle dog at 3 mg/kg, iv or at 10 mg/kg, po; format: ADME, organism-based, Canis lupus familiaris; conditions: in vivo
How it was run: (§1)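 Beagle dogs received 10 mg/kg p.o. and 3 mg/kg i.v. in a pharmacokinetic study. From plasma exposure the authors derived AUC0-t, terminal half-life, intravenous clearance, volume of distribution and absolute oral bioavailability.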

Cytochrome P450 2B6 [3] = target: T1, Cytochrome P450 2B6 (Homo sapiens, UniProt P20813); assay: Inhibition of CYP2B6 in human liver microsomes in presence of NADPH by LC-MS/MS analysis; format: ADME
How it was run: (§2)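 Pooled human liver microsomes. IC50 determined from isoform-specific marker activities for CYP1A2, 2A6, 2B6, 2C8, 2C9, 2C19 (mephenytoin hydroxylation) and 2E1.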

[4] = target: Alpha-2A adrenergic receptor (Homo sapiens) (UniProt P08913); conditions: 1 uM
Homo sapiens = assay: Toxicity in healthy male and female human subjects administered as single ascending dose for 14 days; conditions: in vivo, 336 h
Rattus norvegicus [5] = assay: Cognitive enhancing effect in contextual fear conditioning rat model assessed as reversal of scopolamine-induced emotional memory deficits at 1 to 10 mg/kg, po administered for 1 hr followed by scopolamine challenge for 120 mins; format: functional, organism-based
Cytochrome P450 2C8 = Cytochrome P450 2C8 (Homo sapiens, UniProt P10632); assay: Inhibition of CYP2C8 in human liver microsomes in presence of NADPH by LC-MS/MS analysis; format: ADME; how it was run: as §2
Salmonella typhimurium [6] = assay: Mutagenicity in Salmonella typhimurium TA1537 in presence of metabolic activation; format: toxicity; conditions: salmonella enterica subsp. enterica serovar typhimurium
Salmonella typhimurium [7] = assay: Mutagenicity in Salmonella typhimurium TA98 in absence of metabolic activation; format: toxicity; conditions: salmonella enterica subsp. enterica serovar typhimurium
[8] = Apparent permeability of the compound in human Caco2 cells at 10 uM measured up to 120 mins by LC-MS/MS analysis; format: ADME, cell-based; conditions: Caco-2
How it was run: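 Permeability in Caco-2 intestinal epithelial monolayers, measured apical-to-basolateral and basolateral-to-apical; efflux ratio taken as Papp(B-A)/Papp(A-B).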

Cytochrome P450 1A2 = Cytochrome P450 1A2 (Homo sapiens, UniProt P05177); assay: Induction of CYP1A2 activity in human hepatocytes at 0.01 to 1 uM preincubated for 3 days followed by substrate addition measured after 30 mins; format: ADME, cell-based; conditions: 0.5 h
How it was run: (§3)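 Plateable human hepatocytes exposed to 0.01, 0.1 and 1.0 μM. CYP1A2, CYP2B6 and CYP3A4 induction read as both mRNA expression and enzyme activity.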

[9] = Solubility of the compound in water; format: physicochemical; conditions: buffer
Salmonella typhimurium [10] = assay: Mutagenicity in Salmonella typhimurium TA1535 in presence of metabolic activation; format: toxicity; conditions: salmonella enterica subsp. enterica serovar typhimurium
[11] = Protein binding in human plasma at 1 uM after 6 hrs by LC-MS/MS based rapid equilibrium dialysis method; format: ADME, cell-free; conditions: read-out: PPB (converted)
How it was run: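 Plasma protein binding in rat, dog and human plasma determined by equilibrium dialysis.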

Salmonella typhimurium [12] = assay: Mutagenicity in Salmonella typhimurium TA1535 in absence of metabolic activation; format: toxicity; conditions: salmonella enterica subsp. enterica serovar typhimurium
[13] = Terminal half life in Beagle dog at 10 mg/kg, po; format: ADME, organism-based, Canis lupus familiaris; conditions: in vivo, read-out: beta t1/2 (converted); how it was run: as §1
Cytochrome P450 2B6 [14] = target: T1, Cytochrome P450 2B6; assay: Induction of CYP2B6 activity in human hepatocytes at 0.01 to 1 uM preincubated for 3 days followed by substrate addition measured after 30 mins; format: ADME, cell-based; conditions: 0.5 h; how it was run: as §3
[15] = Oral bioavailability in Wistar rat at 10 mg/kg by LC-MS/MS analysis; format: ADME, organism-based; conditions: Wistar, in vivo
Hepatocyte [16] = assay: Induction of CYP1A2 mRNA expression in human hepatocytes at 0.01 to 1 uM after 3 days by qRT-PCR analysis; format: ADME, cell-based; conditions: 72 h; how it was run: as §3
[17] = target: Alpha-2C adrenergic receptor (Homo sapiens, UniProt P18825); assay: Inhibition of recombinant human adrenergic alpha 2C receptor expressed in CHO cells assessed as inhibition of 5-HT stimulated cAMP accumulation after 4 hrs by luciferase reporter gene assay; format: functional, cell-based
Salmonella typhimurium [18] = assay: Mutagenicity in Salmonella typhimurium TA98 in presence of metabolic activation; format: toxicity; conditions: salmonella enterica subsp. enterica serovar typhimurium
[19] = Clearance in Wistar rat at 10 mg/kg, iv by LC-MS/MS analysis; format: ADME, organism-based; conditions: in vivo
Salmonella typhimurium [20] = assay: Mutagenicity in Salmonella typhimurium TA1537 in absence of metabolic activation; format: toxicity; conditions: salmonella enterica subsp. enterica serovar typhimurium
[21] = target: 5-hydroxytryptamine receptor 7 (Rattus norvegicus) (UniProt P32305); assay: Binding affinity to recombinant rat 5-HT7 receptor expressed in CHOK1 cells assessed as inhibition of 5-HT stimulated cAMP accumulation after 4 hrs by luciferase reporter gene assay; format: cell-based
[22] = target: T2, 5-hydroxytryptamine receptor 1A (Homo sapiens) (UniProt P08908); assay: Displacement of [3H]-8-OH-DPAT from recombinant human 5-HT1A receptor expressed in HEK293 EBNA cell membranes after 120 mins by microbeta scintillation counting analysis
T2 sequence (whole entry): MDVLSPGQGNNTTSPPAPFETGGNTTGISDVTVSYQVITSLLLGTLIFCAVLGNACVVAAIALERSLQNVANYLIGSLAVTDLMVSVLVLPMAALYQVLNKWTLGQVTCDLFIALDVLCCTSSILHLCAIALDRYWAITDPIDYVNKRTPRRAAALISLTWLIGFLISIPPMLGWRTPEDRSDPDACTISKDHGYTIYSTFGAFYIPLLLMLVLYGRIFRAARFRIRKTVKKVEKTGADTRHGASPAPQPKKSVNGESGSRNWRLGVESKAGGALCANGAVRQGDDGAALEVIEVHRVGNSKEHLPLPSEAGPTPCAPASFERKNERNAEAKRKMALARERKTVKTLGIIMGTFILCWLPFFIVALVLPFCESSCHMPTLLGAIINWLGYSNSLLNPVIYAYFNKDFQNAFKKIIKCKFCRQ

Cytochrome P450 3A4 = Cytochrome P450 3A4 (Homo sapiens, UniProt P08684)
Hepatocyte [23] = assay: Induction of CYP3A4 mRNA expression in human hepatocytes at 0.01 to 1 uM after 3 days by qRT-PCR analysis; format: ADME, cell-based; conditions: 72 h; how it was run: as §3
Rattus norvegicus [24] = assay: Reversal of time-induced amnesia in Wistar rat at 1 to 10 mg/kg, po administered 60 mins prior to testing measured for 3 mins by object recognition test; format: functional, organism-based
How it was run: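 Time-induced object recognition task in rats. Oral dosing at 1, 3 and 10 mg/kg given 60 min before the test; vehicle water for injection 1 mL/kg p.o.; n = 7−12/group. Exploration of novel versus familiar object compared by paired t-test.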

Cytochrome P450 2D6 = Cytochrome P450 2D6 (Homo sapiens, UniProt P10635); assay: Inhibition of CYP2D6 in human liver microsomes in presence of NADPH by LC-MS/MS analysis
Sequence of Cytochrome P450 2D6 (P10635 whole entry): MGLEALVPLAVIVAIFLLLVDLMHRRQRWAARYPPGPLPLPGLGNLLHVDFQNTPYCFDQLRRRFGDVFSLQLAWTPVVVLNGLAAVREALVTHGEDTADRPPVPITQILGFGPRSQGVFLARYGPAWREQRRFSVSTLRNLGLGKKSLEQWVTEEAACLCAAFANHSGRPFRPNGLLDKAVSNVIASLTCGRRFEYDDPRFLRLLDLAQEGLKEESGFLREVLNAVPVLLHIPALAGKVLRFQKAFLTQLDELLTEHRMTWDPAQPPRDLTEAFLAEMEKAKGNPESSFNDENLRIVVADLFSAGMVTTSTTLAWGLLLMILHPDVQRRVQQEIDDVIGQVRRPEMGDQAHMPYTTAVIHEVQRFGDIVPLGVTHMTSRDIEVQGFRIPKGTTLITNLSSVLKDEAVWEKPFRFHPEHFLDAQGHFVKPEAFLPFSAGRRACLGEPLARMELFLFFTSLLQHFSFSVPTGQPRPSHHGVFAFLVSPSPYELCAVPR

T1 sequence (P20813 whole entry, canonical isoform): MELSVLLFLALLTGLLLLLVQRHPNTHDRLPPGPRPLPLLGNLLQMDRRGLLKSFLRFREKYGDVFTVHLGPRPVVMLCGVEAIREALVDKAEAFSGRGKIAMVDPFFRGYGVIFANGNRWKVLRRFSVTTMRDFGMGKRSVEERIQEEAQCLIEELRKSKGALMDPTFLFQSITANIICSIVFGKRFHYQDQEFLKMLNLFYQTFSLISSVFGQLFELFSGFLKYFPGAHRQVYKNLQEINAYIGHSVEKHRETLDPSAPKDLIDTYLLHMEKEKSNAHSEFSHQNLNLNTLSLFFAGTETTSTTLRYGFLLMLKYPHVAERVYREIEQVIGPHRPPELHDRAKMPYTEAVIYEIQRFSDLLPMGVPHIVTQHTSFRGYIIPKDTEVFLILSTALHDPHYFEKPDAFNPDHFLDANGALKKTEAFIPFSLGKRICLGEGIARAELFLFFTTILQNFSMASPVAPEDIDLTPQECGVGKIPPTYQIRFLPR
Sequence of Alpha-2C adrenergic receptor (P18825 whole entry): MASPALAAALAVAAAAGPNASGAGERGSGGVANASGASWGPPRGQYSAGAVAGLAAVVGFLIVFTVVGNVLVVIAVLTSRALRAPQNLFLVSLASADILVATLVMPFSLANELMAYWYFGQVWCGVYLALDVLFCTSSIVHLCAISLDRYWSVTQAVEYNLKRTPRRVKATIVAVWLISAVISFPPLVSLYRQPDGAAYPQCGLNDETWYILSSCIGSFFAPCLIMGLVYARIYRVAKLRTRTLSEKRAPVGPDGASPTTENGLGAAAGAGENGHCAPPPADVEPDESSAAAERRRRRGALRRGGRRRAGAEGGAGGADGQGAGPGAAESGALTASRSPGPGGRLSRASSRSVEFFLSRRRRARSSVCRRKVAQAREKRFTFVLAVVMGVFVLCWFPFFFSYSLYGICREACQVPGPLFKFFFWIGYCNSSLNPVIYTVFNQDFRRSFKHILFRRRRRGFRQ
Sequence of 5-hydroxytryptamine receptor 7 (Rattus norvegicus) (P32305 whole entry): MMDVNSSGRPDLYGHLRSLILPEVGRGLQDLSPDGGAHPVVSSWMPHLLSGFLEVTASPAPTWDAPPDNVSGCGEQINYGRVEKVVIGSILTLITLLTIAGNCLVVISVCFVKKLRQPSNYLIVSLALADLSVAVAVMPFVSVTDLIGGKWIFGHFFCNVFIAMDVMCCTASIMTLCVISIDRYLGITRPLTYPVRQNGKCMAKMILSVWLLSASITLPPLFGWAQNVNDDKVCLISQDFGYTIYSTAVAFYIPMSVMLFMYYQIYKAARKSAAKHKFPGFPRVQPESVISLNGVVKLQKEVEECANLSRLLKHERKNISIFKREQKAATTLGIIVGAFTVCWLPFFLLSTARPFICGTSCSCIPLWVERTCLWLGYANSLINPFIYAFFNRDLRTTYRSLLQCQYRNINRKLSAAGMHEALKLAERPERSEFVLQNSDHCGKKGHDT
Sequence of Cytochrome P450 1A2 (P05177 whole entry): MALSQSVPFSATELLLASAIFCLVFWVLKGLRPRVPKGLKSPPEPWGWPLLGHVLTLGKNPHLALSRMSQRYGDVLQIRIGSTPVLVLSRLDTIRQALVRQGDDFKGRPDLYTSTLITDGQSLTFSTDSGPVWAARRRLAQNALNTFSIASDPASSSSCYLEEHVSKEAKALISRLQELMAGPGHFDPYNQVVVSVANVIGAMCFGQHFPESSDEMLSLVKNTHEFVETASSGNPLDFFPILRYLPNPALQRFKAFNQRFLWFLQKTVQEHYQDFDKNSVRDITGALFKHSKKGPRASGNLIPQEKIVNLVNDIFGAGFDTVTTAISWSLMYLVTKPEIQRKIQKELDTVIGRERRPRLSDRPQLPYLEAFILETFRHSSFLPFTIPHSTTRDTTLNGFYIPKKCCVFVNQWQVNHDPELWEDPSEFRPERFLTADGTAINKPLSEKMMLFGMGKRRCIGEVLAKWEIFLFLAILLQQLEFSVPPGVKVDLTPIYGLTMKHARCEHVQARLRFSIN
Sequence of Alpha-2A adrenergic receptor (Homo sapiens) (P08913 whole entry): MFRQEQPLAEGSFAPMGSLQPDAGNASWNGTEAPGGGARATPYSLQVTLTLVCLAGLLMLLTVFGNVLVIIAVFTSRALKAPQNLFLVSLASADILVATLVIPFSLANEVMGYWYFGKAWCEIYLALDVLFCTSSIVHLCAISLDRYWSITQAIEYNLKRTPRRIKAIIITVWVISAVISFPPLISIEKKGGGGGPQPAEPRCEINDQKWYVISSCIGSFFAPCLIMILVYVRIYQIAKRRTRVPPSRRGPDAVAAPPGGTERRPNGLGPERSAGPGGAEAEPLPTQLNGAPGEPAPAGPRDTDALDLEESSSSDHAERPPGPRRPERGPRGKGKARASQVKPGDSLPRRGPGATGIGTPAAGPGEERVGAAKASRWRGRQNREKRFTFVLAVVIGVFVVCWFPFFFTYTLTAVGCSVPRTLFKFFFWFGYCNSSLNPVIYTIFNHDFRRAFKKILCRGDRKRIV
Sequence of Cytochrome P450 3A4 (P08684 whole entry): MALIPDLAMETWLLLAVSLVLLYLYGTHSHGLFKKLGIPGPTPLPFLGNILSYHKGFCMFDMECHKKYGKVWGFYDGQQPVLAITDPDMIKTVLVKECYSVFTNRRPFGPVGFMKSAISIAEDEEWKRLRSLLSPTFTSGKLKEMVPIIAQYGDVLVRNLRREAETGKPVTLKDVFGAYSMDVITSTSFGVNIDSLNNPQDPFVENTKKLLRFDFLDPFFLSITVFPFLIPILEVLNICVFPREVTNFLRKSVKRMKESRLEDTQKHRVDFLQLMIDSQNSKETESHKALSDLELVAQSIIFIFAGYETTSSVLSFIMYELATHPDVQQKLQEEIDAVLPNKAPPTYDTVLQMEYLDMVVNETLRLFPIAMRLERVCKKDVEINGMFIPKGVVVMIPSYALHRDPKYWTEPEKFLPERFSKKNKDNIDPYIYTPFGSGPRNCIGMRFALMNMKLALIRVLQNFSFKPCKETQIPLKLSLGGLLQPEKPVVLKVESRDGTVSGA
Sequence of Cytochrome P450 2C8 (P10632 whole entry): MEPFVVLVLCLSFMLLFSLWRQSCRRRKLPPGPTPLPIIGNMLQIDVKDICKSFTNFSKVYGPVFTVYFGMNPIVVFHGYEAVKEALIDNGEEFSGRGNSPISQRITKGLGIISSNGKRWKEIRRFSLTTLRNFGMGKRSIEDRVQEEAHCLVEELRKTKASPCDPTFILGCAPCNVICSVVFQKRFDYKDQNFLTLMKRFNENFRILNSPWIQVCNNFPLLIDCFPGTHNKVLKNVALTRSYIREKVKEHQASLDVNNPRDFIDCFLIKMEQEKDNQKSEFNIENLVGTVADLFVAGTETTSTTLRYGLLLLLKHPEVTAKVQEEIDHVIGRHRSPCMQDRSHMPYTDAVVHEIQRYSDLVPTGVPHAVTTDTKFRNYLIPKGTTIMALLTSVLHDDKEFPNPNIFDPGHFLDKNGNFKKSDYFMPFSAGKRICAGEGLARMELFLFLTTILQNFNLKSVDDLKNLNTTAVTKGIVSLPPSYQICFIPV

Vd [2]: 7.5 L/kg
IC50 (Cytochrome P450 2B6 [3]): > 10 µM
inhibition [4]: > 50%
IC50 (Cytochrome P450 2C8): > 10 µM
Papp at 2 h, 10 µM [8]: 19.6 ×10⁻⁶ cm/s
Activity (Cytochrome P450 1A2): Not Active
solubility [9]: 1200 mg/mL
fraction unbound at 6 h, 1 µM [11]: 0.02
half-life [13]: 3.5 h
Activity (Cytochrome P450 2B6 [14]): Not Active
bioavailability [15]: 24.9%
Kb [17]: 0.619 µM
clearance [19]: 53 mL/min/kg
Activity [21]: inactive
Activity [22]: inactive
IC50 (Cytochrome P450 3A4): 1.5 µM
IC50 (Cytochrome P450 2D6): 13.2 µM
SMILES: COc1ccc2c(c1)c(CN1CCN(C)CC1)cn2S(=O)(=O)c1ccccc1Br.CS(=O)(=O)O.O
Activity (Rattus norvegicus [1]): Non-Toxic
Activity (Homo sapiens): Non-Toxic
Activity (Rattus norvegicus [5]): Active
Activity (Salmonella typhimurium [6]): Non-Toxic
Activity (Salmonella typhimurium [7]): Non-Toxic
Activity (Salmonella typhimurium [10]): Non-Toxic
Activity (Salmonella typhimurium [12]): Non-Toxic
Activity (Hepatocyte [16]): Non-Toxic
Activity (Salmonella typhimurium [18]): Non-Toxic
Activity (Salmonella typhimurium [20]): Non-Toxic
Activity (Hepatocyte [23]): Non-Toxic
Activity (Rattus norvegicus [24]): Active
